This note sets out measurements from ChEMBL document CHEMBL1914355, “Discovery of new orally active prostaglandin D2 receptor antagonists” (Bioorg Med Chem, 2011).

One data set deals with Prostacyclin receptor (Homo sapiens, UniProt P43119). The data set can be described thus: Displacement of [3H]Iloprost from human prostanoid IP receptor expressed in CHO cells after 30 mins by liquid scintillation counting. Type of data set: cell-based. In outline: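 Membranes from CHO cells stably expressing hIP were incubated with 5.0 nM [³H]iloprost and graded compound concentrations in 50 mM Tris-HCl (1 mM EDTA, 10 mM MgCl₂, pH 7.5) for 30 min at room temperature. Filters (GF/B) were washed with ice-cold Tris/NaCl pH 7.5, dried 60 min at 60 °C, and counted. Nonspecific binding used excess unlabeled iloprost. Ki = IC50/(1+[L]/Kd).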
Chain of Prostacyclin receptor (P43119 whole entry): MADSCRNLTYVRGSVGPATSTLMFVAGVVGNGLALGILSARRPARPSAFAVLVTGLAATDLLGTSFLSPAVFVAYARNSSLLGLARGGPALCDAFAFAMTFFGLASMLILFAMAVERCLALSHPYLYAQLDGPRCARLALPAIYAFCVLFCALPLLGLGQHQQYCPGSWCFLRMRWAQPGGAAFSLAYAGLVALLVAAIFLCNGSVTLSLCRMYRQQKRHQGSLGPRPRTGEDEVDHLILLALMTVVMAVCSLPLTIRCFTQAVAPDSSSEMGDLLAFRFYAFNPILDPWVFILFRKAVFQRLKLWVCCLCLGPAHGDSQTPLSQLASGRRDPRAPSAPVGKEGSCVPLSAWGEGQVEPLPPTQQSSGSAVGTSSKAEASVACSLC

The target of data set [1] is T1, Prostaglandin D2 receptor (Mus musculus, UniProt P70263).
T1 sequence (P70263 whole entry): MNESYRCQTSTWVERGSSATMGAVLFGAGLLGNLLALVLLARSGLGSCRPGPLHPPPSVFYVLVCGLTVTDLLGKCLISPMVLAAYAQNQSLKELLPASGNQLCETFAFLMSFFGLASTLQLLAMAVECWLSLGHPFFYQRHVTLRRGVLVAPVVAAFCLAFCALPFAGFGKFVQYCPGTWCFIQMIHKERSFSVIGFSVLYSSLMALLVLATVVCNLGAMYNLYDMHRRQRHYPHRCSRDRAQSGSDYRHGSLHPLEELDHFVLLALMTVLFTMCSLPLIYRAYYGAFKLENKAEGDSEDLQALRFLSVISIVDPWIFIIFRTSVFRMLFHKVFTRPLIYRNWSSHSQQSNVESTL
The data set can be described thus: Antagonist activity at mouse prostanoid DP receptor expressed in CHO cells assessed as inhibition of PGD2-induced intracellular cAMP production after 10 mins by enzyme immunoassay. Type of data set: functional, cell-based. In outline:
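CHO cells expressing mDP seeded at 1 × 10⁵ cells/well and grown 2 days. They were rinsed and preincubated ~10 min at 37 °C in MEM with 2 µM diclofenac, then ~10 min in assay medium (MEM, 0.1% BSA, 1 mM IBMX, 2 µM diclofenac). Compound plus 10 nM PGD₂ was added for 10 min at 37 °C. TCA stop, tri-n-octylamine/chloroform extraction, cAMP by EIA. IC50 taken from % of maximal cAMP rise without compound.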

In data set [2] the target is T2, Prostaglandin D2 receptor (Homo sapiens, UniProt Q13258).
T2 sequence (Q13258 whole entry): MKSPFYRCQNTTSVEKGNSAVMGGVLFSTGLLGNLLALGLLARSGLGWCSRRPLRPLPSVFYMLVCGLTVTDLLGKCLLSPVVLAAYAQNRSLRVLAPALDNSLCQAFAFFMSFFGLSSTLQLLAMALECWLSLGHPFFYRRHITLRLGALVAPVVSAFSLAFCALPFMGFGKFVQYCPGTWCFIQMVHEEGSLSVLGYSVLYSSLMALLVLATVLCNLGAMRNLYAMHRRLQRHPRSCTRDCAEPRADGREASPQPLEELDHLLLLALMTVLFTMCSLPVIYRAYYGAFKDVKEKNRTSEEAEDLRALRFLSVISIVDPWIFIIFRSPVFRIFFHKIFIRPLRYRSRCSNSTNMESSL
Kind of data set: Antagonist activity at prostanoid DP receptor in human platelet rich plasma assessed as inhibition of PGD2-induced intracellular cAMP production after 10 mins by enzyme immunoassay. Type of data set: functional, cell-based. To be noted: in the assay text read “after 15 mins” for “after 10 mins”. The essentials:
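Human PRP with EDTA (~10 mmol/L) was spun at 1500 G for 15 min. Platelets were resuspended in PPP at 5.0 × 10⁵/µL with IBMX (8 mmol/L final) and an EP3 antagonist, then held 5 min at 37 °C. Compound was added for 10 min at 37 °C, then PGD₂ (3 µmol/L final) for 15 min. TCA stop, tri-n-octylamine extraction, cAMP EIA. IC50 derived from inhibition ratio.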

A short description of data set [3]: Kinetic solubility of the compound. To be noted: read-out: Kinetic_solubility. Type of data set: physicochemical.

≈ marks a conversion by molar mass, not a printed value.

As to `Cc1cc(OCC2Oc3ccccc3O2)cc(C)c1C(=O)Nc1cc(CC(=O)O)ccc1Cl`, on Prostacyclin receptor, the Ki was greater than 10 µM. Moreover, in data set [1], the IC50 amounted to 0.027 µM.
`Cc1c(OC[C@@H]2CN(C)c3ccccc3O2)ccc(C(=O)Nc2cccc(CC(=O)O)c2)c1C`: the Ki at Prostacyclin receptor was greater than 10 µM. In data set [1], the IC50 came to 0.022 µM.
As to `Cc1cc(OC[C@@H]2COc3ccccc32)cc(C)c1C(=O)Nc1cc(CC(=O)O)ccc1Cl`, on Prostacyclin receptor, the Ki was greater than 10 µM. In addition, in data set [1], the IC50 turned out to be 0.0015 µM.
With `CN1C[C@@H](COc2ccc(C(=O)Nc3cc(C(C)(C)C(=O)O)ccc3Cl)c(Cl)c2)Oc2ccccc21`, on Prostacyclin receptor, the Ki stood at 3.3 µM. Besides, the IC50 in data set [1] was found to be 0.007 µM; in data set [2] it was 0.28 µM. The solubility kinetic in data set [3] is 139 µg/mL (≈ 263 µM).
The compound `Cc1cc(OC[C@@H]2Cc3ccccc3O2)cc(C)c1C(=O)Nc1cc(CC(=O)O)ccc1Cl` had a Ki at Prostacyclin receptor greater than 10 µM. Further, the IC50 in data set [1] turned out to be 0.014 µM.
For the compound `Cc1cc(OC[C@@H]2CN(C)c3ccccc3O2)cc(C)c1C(=O)Nc1cccc(CC(=O)O)c1`, at Prostacyclin receptor, the Ki was greater than 10 µM. For the same compound, the IC50 in data set [1] was determined as 0.0035 µM.
Regarding `Cc1ccc(CC(=O)O)cc1NC(=O)c1ccc(OC[C@@H]2CN(C)c3ccccc3O2)cc1Cl`, the affinity on Prostacyclin receptor, expressed as Ki, was 1.4 µM.
At Prostacyclin receptor, `Cc1cc(OC[C@@H]2CN(C)c3ccccc3O2)ccc1C(=O)Nc1cc(CC(=O)O)ccc1Cl` had a Ki of 1.8 µM. Moreover, the solubility kinetic in data set [3] was 129 µg/mL (≈ 268 µM).
For `Cc1ccc(CC(=O)O)cc1NC(=O)c1cc(C)c(OC[C@@H]2CN(C)c3ccccc3O2)cc1C`, on Prostacyclin receptor, affinity was put at a Ki of 2.6 µM. The IC50 in data set [1] is 0.0057 µM.
In turn, `CN1C[C@@H](COc2ccc(C(=O)Nc3cccc(CC(=O)O)c3)c(Cl)c2)Oc2ccccc21` registered a Ki at Prostacyclin receptor of 2.7 µM.
Turning to `Cc1cc(OC[C@@H]2CN(C)c3ccccc3O2)ccc1C(=O)Nc1cc(CC(=O)O)ccc1F`, the Ki on Prostacyclin receptor was greater than 10 µM.
`Cc1cc(C(=O)Nc2cccc(CC(=O)O)c2)c(C)cc1OC[C@@H]1CN(C)c2ccccc2O1`: the inhibitory constant (Ki) on Prostacyclin receptor was greater than 10 µM. Further, the IC50 in data set [1] came to 0.028 µM.
`Cc1cc(C(=O)Nc2cc(C3(C(=O)O)CC3)ccc2Cl)c(C)cc1OC[C@@H]1CN(C)c2ccccc2O1` returned a Ki on Prostacyclin receptor of 1.7 µM. Further, the IC50 in data set [1] came to 0.026 µM; in data set [2], 0.019 µM.
At Prostacyclin receptor, `Cc1ccc(CC(=O)O)cc1NC(=O)c1c(C)cc(OC[C@@H]2CN(C)c3ccccc3O2)cc1C` yielded a Ki greater than 10 µM. Moreover, in data set [1], the IC50 is 0.0048 µM.
Regarding `Cc1cc(OC[C@@H]2COc3ccccc3O2)cc(C)c1C(=O)Nc1cc(CC(=O)O)ccc1Cl`, the Ki on Prostacyclin receptor was greater than 10 µM. In addition, in data set [1], the concentration for half-maximal inhibition (IC50) was 0.0043 µM.
In turn, `Cc1cc(C(=O)Nc2cc(CC(=O)O)ccc2Cl)c(C)cc1OC[C@@H]1CN(C)c2ccccc2O1` returned a Ki on Prostacyclin receptor of 1.8 µM. Also, the IC50 in data set [1] came out at 0.0051 µM. The solubility kinetic in data set [3] amounted to 17 µg/mL (≈ 34.3 µM).
The corresponding values for `Cc1cc(OC[C@@H]2CN(C)c3ccccc3O2)cc(C)c1C(=O)Nc1cc(C2(C(=O)O)CC2)ccc1Cl` are greater than 10 µM, 0.001 µM and 321 µg/mL (≈ 616 µM).
As for `Cc1ccc(CC(=O)O)cc1NC(=O)c1ccc(OC[C@@H]2CN(C)c3ccccc3O2)c(C)c1C`, the Ki at Prostacyclin receptor came to 5.2 µM. The IC50 in data set [1] stood at 0.012 µM.
For `CN1C[C@@H](COc2ccc(C(=O)Nc3cc(CC(=O)O)ccc3Cl)c(Cl)c2)Oc2ccccc21`, the IC50 in data set [2] is greater than 0.05 µM.
As to `Cc1cc(C(=O)Nc2cc(C(C)(C)C(=O)O)ccc2Cl)c(C)cc1OC[C@@H]1CN(C)c2ccccc2O1`, on Prostacyclin receptor, affinity was put at a Ki of 3.3 µM. Besides, the half-maximal inhibitory concentration (IC50) in data set [1] worked out at 0.043 µM; in data set [2], 0.032 µM.
At Prostacyclin receptor, `Cc1ccc2c(c1)[C@H](COc1cc(C)c(C(=O)Nc3cc(CC(=O)O)ccc3Cl)c(C)c1)CO2` gave a Ki greater than 10 µM. Moreover, the half-maximal inhibitory concentration (IC50) in data set [1] turned out to be 0.024 µM.
For the compound `CN1C[C@@H](COc2ccc(C(=O)Nc3cc(C(F)(F)C(=O)O)ccc3Cl)c(Cl)c2)Oc2ccccc21`, on Prostacyclin receptor, the inhibition constant (Ki) is 0.52 µM. Besides, in data set [1], the IC50 was determined as 0.014 µM.
